In data set [1] the test system is Salmonella typhimurium. The experiment in a line: Genotoxicity in Salmonella typhimurium TA98 by Ames test in absence of S9 fractions. The note with it: salmonella enterica subsp. enterica serovar typhimurium. Type of data set: toxicity, organism-based. The method in brief:
(§1)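 Ames II liquid fluctuation microplate variant of the bacterial reverse mutation assay, run on the free heteroaryl amines released from the urea inhibitors. The TAMix strain mixture (TA7001–TA7006) detects base-pair substitutions and TA98 detects frameshift mutations. For metabolic activation, compounds were preincubated with rat liver S9 extract or run without it. Results were scored as positive or negative.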

Data set [2] deals with Salmonella typhimurium. The experiment in a line: Genotoxicity in Salmonella typhimurium TA98 by Ames test in presence of S9 fractions. Type of data set: toxicity, organism-based, S9 Fraction. As to conditions: salmonella enterica subsp. enterica serovar typhimurium. The method in brief: as §1
The subject of data set [3] is Salmonella typhimurium. The experiment in a line: Genotoxicity in Salmonella typhimurium TAMix by Ames test in absence of S9 fractions. Type of data set: toxicity, organism-based. As to conditions: salmonella enterica subsp. enterica serovar typhimurium. An outline of the steps:
as §1

For data set [4], the system named is Salmonella typhimurium. Put plainly: Genotoxicity in Salmonella typhimurium TAMix by Ames test in presence of S9 fractions. In kind it is toxicity, organism-based, S9 Fraction. As to conditions: salmonella enterica subsp. enterica serovar typhimurium. An outline of the steps:
as §1

Data set [5] deals with T1, Fatty-acid amide hydrolase 1 (Homo sapiens, UniProt O00519).
T1 sequence (O00519 whole entry): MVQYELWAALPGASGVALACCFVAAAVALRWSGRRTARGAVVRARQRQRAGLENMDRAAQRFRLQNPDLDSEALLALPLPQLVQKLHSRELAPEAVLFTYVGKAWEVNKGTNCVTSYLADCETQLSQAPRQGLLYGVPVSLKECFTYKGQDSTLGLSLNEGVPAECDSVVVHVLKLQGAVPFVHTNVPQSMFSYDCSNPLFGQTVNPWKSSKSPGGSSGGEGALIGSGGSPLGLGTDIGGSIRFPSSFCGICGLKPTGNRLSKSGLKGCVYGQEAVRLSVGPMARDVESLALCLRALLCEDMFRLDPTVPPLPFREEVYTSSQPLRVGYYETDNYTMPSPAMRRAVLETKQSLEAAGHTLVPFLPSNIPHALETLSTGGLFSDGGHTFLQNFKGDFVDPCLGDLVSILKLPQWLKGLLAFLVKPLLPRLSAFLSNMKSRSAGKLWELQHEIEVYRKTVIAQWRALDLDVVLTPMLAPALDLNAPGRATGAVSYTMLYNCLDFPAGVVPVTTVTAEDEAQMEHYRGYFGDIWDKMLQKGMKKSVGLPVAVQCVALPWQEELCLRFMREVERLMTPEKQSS
Put plainly: Inhibition of human FAAH preincubated for 60 mins.

The target of data set [6] is T2, Fatty-acid amide hydrolase 1 (Rattus norvegicus, UniProt P97612).
T2 sequence (P97612 whole entry): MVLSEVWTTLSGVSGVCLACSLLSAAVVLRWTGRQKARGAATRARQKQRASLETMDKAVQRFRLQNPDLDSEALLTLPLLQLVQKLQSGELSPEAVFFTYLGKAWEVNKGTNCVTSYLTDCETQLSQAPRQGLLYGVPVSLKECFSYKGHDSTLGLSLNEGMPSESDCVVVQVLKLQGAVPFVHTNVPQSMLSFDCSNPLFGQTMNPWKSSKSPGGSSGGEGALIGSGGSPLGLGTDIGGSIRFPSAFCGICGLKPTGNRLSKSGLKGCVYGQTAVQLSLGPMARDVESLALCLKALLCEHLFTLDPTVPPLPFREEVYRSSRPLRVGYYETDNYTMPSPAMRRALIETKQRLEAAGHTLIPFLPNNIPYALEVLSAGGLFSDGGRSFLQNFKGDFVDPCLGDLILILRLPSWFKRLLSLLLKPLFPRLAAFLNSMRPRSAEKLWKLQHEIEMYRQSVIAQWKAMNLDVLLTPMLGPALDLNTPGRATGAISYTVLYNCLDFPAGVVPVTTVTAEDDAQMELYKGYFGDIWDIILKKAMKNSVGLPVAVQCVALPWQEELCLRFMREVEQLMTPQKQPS
Put plainly: Inhibition of rat FAAH preincubated for 60 mins.

`O=C(Nc1ccccc1)N1CCN(Cc2cccc(Oc3ccc(Cl)cc3)c2)CC1`: the Activity result in data set [1], in data set [2], in data set [3] and in data set [4] was “Non-toxic” throughout. In addition, the values for the IC50 in data set [5] and in data set [6] were 6 nM and 300 nM, respectively.
With `O=C(Nc1cccnc1)N1CCN(Cc2cccc(Oc3ccc(Cl)cc3)c2)CC1`, the Activity entry in data set [1], in data set [2], in data set [3] and in data set [4] was “Non-toxic” in each case. The IC50 stood at 1.4 nM in data set [5] and 33 nM in data set [6].
